Key:
Test in all cases: stopped-flow CO2 hydration assay
Type in all cases: biochemical
hCA VI = hCA VI (Homo sapiens, UniProt P23280)
Outline: (§1)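 Enzyme-catalysed CO2 hydration was followed by stopped-flow at 557 nm with 0.2 mM phenol red in 20 mM HEPES pH 7.5 and 20 mM Na2SO4. Initial rates were taken over 10–100 s at five CO2 levels (1.7–17 mM). Enzyme was preincubated 15 min at room temperature with six inhibitor concentrations (100 µM–0.1 nM). Uncatalysed rate was subtracted; Ki came from nonlinear least squares, mean of ≥3 determinations.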

hCA I = hCA I (Homo sapiens, UniProt P00915)
Outline: as §1

hCA XII = hCA XII (Homo sapiens, UniProt O43570)
Outline: as §1

hCA XIII = hCA XIII (Homo sapiens, UniProt Q8N1Q1)
Outline: as §1

hCA II = hCA II (Homo sapiens, UniProt P00918)
Outline: as §1

hCA VII = hCA VII (Homo sapiens, UniProt P43166)
Outline: as §1

mCA XV = biological target: T1, mCA XV (Mus musculus, UniProt Q99N23)
T1 sequence (Q99N23 19-324): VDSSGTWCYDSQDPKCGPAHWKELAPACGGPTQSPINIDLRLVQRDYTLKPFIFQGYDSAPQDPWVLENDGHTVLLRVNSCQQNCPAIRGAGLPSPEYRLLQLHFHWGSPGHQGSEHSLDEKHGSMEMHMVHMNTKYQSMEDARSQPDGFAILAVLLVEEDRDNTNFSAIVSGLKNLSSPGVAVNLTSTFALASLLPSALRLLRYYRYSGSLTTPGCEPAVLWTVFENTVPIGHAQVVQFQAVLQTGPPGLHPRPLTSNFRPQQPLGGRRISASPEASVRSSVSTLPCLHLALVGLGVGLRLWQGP
Outline: as §1

hCA IX = hCA IX (Homo sapiens, UniProt Q16790)
Outline: as §1

hCA IV = hCA IV (Homo sapiens, UniProt P22748)
Outline: as §1

hCA VA = hCA VA (Homo sapiens, UniProt P35218)
Outline: as §1

hCA III = hCA III (Homo sapiens, UniProt P07451)
Outline: as §1

hCA VB = hCA VB (Homo sapiens, UniProt Q9Y2D0)
Outline: as §1

Sequence of hCA VI (P23280 18-308): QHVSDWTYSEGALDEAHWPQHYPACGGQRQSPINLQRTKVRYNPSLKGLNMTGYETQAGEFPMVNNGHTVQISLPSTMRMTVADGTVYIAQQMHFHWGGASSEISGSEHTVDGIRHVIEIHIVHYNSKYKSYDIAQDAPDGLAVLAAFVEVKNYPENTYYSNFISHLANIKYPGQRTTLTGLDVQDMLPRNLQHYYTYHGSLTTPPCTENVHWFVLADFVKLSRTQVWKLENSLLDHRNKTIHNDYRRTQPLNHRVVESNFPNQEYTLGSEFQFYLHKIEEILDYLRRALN
Sequence of hCA III (P07451 2-260): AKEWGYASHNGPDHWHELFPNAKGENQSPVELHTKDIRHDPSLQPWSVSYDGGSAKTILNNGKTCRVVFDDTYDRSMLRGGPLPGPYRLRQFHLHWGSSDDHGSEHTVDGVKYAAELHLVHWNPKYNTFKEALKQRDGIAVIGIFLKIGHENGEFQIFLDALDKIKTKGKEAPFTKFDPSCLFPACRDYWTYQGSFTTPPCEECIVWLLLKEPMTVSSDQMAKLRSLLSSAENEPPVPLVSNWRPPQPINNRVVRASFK
Sequence of hCA XIII (Q8N1Q1 whole entry): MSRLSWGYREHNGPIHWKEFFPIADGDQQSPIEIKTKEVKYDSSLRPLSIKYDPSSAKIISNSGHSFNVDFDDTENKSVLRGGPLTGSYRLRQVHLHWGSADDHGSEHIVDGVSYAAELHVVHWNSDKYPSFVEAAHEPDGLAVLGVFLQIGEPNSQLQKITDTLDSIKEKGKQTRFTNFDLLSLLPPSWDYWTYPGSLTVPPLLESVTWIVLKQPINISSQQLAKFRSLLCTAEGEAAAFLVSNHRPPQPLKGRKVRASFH
Sequence of hCA VII (P43166 whole entry): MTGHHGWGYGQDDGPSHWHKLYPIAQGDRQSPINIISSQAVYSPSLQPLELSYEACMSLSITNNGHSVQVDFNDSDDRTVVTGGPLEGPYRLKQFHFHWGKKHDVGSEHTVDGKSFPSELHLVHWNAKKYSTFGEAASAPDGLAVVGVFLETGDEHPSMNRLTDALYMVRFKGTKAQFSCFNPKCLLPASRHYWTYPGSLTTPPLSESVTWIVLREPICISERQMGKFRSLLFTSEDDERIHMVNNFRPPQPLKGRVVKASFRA
Sequence of hCA IV (P22748 19-284): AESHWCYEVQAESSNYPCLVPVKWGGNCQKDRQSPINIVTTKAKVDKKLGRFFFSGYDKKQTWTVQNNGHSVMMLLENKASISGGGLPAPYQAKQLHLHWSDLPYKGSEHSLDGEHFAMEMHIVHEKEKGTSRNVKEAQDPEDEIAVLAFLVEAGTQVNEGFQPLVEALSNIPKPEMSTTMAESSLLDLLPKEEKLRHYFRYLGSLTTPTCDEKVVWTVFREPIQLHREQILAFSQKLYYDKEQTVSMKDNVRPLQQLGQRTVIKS
Sequence of hCA VB (Q9Y2D0 34-317): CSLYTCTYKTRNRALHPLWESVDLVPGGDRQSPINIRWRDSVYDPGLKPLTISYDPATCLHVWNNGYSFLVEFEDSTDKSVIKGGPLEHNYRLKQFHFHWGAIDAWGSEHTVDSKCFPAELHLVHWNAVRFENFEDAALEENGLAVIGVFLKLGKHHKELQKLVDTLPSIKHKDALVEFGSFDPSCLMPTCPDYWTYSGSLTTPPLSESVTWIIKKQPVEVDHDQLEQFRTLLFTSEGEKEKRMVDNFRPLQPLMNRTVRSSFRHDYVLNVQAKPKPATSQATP
Sequence of hCA I (P00915 2-261): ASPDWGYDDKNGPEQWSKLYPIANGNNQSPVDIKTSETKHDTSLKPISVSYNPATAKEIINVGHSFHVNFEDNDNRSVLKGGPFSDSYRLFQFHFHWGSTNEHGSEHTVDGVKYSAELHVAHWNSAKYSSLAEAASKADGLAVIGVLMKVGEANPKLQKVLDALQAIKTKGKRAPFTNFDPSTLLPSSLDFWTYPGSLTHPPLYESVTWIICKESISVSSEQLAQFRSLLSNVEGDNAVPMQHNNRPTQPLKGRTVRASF
Sequence of hCA XII (O43570 25-354): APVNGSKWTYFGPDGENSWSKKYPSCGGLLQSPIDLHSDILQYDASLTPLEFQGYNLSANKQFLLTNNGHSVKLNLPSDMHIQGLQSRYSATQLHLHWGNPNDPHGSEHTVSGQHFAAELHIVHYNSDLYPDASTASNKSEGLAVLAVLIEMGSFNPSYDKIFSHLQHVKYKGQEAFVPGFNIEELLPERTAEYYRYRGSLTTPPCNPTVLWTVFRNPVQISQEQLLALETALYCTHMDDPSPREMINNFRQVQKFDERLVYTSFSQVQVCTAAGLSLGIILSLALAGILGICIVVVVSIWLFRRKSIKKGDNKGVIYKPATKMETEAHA
Sequence of hCA VA (P35218 39-305): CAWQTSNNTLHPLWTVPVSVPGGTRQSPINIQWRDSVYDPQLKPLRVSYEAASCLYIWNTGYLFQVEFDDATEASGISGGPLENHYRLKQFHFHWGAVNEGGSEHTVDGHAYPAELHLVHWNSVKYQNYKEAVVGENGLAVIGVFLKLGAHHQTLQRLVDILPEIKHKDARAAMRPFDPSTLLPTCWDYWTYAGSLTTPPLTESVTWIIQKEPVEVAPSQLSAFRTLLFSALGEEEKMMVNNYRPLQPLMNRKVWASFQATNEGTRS

Ki (hCA VI) | Ki (hCA I) | Ki (hCA XII) | Ki (hCA XIII) | Ki (hCA II) | Ki (hCA VII) | Ki (mCA XV) | Ki (hCA IX) | Ki (hCA IV) | Ki (hCA VA) | Ki (hCA III) | Ki (hCA VB) | Compound
3.6 µM | 9.4 µM | 4.8 µM | 10.8 µM | 4.1 µM | 3.6 µM | 4.7 µM | 9.2 µM | 4.4 µM | 4 µM | 7.5 µM | 3.8 µM | On1ccccc1=S [compound 4, 1,2-HOPTO]
3.5 µM | 9.1 µM | 4 µM | 10.4 µM | 3.6 µM | 3.4 µM | 2.8 µM | 9.5 µM | 4.3 µM | 4.6 µM | 9.5 µM | 4.3 µM | Cc1occc(=O)c1O [compound 1, maltol]
3.2 µM | 8.3 µM | 4.5 µM | 10.4 µM | 4 µM | 3.6 µM | – | 10 µM | 4.6 µM | 4.2 µM | 8.4 µM | 4 µM | Cc1occc(=S)c1O [compound 2, thiomaltol]
